We go through 36 compounds from ChEMBL document CHEMBL1125690, “Quinazoline antifolate thymidylate synthase inhibitors: heterocyclic benzoyl ring modifications” (J Med Chem, 1991).

For orientation: IC50 means the midpoint of a concentration-inhibition curve. High values mean a need for much substance, low ones inhibition by little substance.

Assay [1] concerns L1210. The assay is described as follows: In vitro inhibition of L1210 cell growth in culture. It is filed as functional, cell-based. The following applies: Mus musculus. A digest of the protocol: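 L1210 mouse leukaemia cells grown in culture. The value reported is the IC50 for inhibition of cell growth.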
Assay [2] concerns the target Thymidylate synthase (Mus musculus, UniProt P07607). Briefly: In vitro inhibition of partially purified L1210 thymidylate synthase (TS).

Chain of Thymidylate synthase (P07607 whole entry): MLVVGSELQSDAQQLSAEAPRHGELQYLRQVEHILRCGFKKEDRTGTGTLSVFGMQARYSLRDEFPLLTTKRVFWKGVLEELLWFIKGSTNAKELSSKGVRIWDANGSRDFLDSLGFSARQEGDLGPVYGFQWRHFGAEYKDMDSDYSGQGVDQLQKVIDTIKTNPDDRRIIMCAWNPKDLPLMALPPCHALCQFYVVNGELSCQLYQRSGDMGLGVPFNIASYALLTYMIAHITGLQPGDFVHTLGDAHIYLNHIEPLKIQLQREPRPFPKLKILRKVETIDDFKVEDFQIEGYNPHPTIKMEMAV

As to `Cc1nc2ccc(CN(C)c3ccc(C(=O)N[C@@H](CCC(=O)O)C(=O)O)cn3)cc2c(=O)[nH]1`, the IC50 was found to be 1600 nM in assay [1] and 4250 nM in assay [2].
The corresponding values for `CCCN(Cc1ccc2nc(C)nc(O)c2c1)c1ccc(C(=O)N[C@H](CCC(=O)O)C(=O)O)s1` are 400 nM and 1850 nM.
Turning to `CN(Cc1ccc2nc(CF)nc(O)c2c1)c1ccc(C(=O)N[C@H](CCC(=O)O)C(=O)O)s1`, the results for the IC50 in assay [1] and in assay [2] were 16 nM and 1360 nM, respectively.
Turning to `Cc1nc(O)c2cc(CN(CCF)c3cnc(C(=O)N[C@H](CCC(=O)O)C(=O)O)s3)ccc2n1`, the IC50 is 20 nM in assay [1] and 190 nM in assay [2].
Consider `Cc1nc(O)c2cc(CN(C)c3ccc(C(=O)N[C@H](CCC(=O)O)C(=O)O)s3)ccc2n1`, for which the IC50 in assay [1] worked out at 7 nM.
Take `C#CCN(Cc1ccc2nc(C)[nH]c(=O)c2c1)c1ccc(C(=O)N[C@@H](CCC(=O)O)C(=O)O)nc1`: the IC50 in assay [1] is 60 nM; in assay [2] it was 40 nM.
Take `Cc1nc2ccc(CN(C)c3ccc(C(=O)N[C@@H](CCC(=O)O)C(=O)O)nc3)cc2c(=O)[nH]1`: the figures for the IC50 in assay [1] and in assay [2] were 160 nM and 350 nM, respectively.
Take `Cc1nc2ccc(CN(C)c3cnc(C(=O)N[C@@H](CCC(=O)O)C(=O)O)nc3)cc2c(=O)[nH]1`: the IC50 worked out at 1400 nM in assay [1] and 2340 nM in assay [2].
Turning to `Cc1nc2ccc(CN(C)c3ccc(C(=O)N[C@@H](CCC(=O)O)C(=O)O)cc3)cc2c(=O)[nH]1`, the IC50 in assay [2] was 250 nM.
Regarding `CN(Cc1ccc2nc(CO)nc(O)c2c1)c1cnc(C(=O)N[C@H](CCC(=O)O)C(=O)O)s1`, the IC50 in assay [1] amounted to 300 nM; in assay [2], 490 nM.
On to `Cc1nc(O)c2cc(CN(CCCO)c3cnc(C(=O)N[C@H](CCC(=O)O)C(=O)O)s3)ccc2n1`, for which the figures for the IC50 in assay [1] and in assay [2] were 60 nM and 1740 nM, respectively.
Consider `Cc1nc(O)c2cc(CN(CCO)c3ccc(C(=O)N[C@H](CCC(=O)O)C(=O)O)s3)ccc2n1`, for which the IC50 in assay [1] is 100 nM; in assay [2] it was 1200 nM.
As for `Cc1nc(O)c2cc(CN(CCCO)c3ccc(C(=O)N[C@H](CCC(=O)O)C(=O)O)s3)ccc2n1`, the IC50 in assay [1] is 3000 nM; in assay [2], 3360 nM.
Take `Cc1nc(O)c2cc(CNc3ccc(C(=O)N[C@H](CCC(=O)O)C(=O)O)s3)ccc2n1`: the figures for the IC50 in assay [1] and in assay [2] were 3000 nM and 24800 nM, respectively.
Take `CCN(Cc1ccc2nc(C)nc(O)c2c1)c1ccc(C(=O)N[C@H](CCC(=O)O)C(=O)O)s1`: the IC50 in assay [1] worked out at 16 nM; in assay [2], 580 nM.
For the compound `C=CCN(Cc1ccc2nc(C)nc(O)c2c1)c1ccc(C(=O)N[C@H](CCC(=O)O)C(=O)O)s1`, the IC50 in assay [1] worked out at 58 nM; in assay [2], 1680 nM.
Regarding `CCN(Cc1ccc2nc(C)nc(O)c2c1)c1ncc(C(=O)N[C@H](CCC(=O)O)C(=O)O)s1`, the IC50 in assay [1] was 900 nM; in assay [2] it was 760 nM.
As to `Cc1nc(O)c2cc(CN(CCO)c3cnc(C(=O)N[C@H](CCC(=O)O)C(=O)O)s3)ccc2n1`, the IC50 in assay [1] stood at 20 nM; in assay [2] it was 420 nM.
On to `CN(Cc1ccc2nc(CO)nc(O)c2c1)c1ccc(C(=O)N[C@H](CCC(=O)O)C(=O)O)s1`, for which the IC50 was found to be 780 nM in assay [1] and 1360 nM in assay [2].
The matching figures for `C=CCN(Cc1ccc2nc(C)[nH]c(=O)c2c1)c1ccc(C(=O)N[C@@H](CCC(=O)O)C(=O)O)nc1`: 130 nM and 760 nM.
Take `Cc1nc2ccc(CN(CCF)c3ccc(C(=O)N[C@@H](CCC(=O)O)C(=O)O)nc3)cc2c(=O)[nH]1`: the IC50 turned out to be 140 nM in assay [1] and 160 nM in assay [2].
The matching figures for `C#CCN(Cc1ccc2nc(C)nc(O)c2c1)c1ccc(C(=O)N[C@H](CCC(=O)O)C(=O)O)s1`: 60 nM and 440 nM.
Turning to `C=CCN(Cc1ccc2nc(C)nc(O)c2c1)c1cnc(C(=O)N[C@H](CCC(=O)O)C(=O)O)s1`, the IC50 worked out at 13 nM in assay [1] and 1070 nM in assay [2].
The matching figures for `Cc1nc(O)c2cc(CN(CCF)c3ccc(C(=O)N[C@H](CCC(=O)O)C(=O)O)s3)ccc2n1`: 100 nM and 550 nM.
With `CCN(Cc1ccc2nc(CF)nc(O)c2c1)c1ccc(C(=O)N[C@H](CCC(=O)O)C(=O)O)s1`, the values for the IC50 in assay [1] and in assay [2] were 110 nM and 930 nM, respectively.
Consider `CCN(Cc1ccc2nc(C)nc(O)c2c1)c1cnc(C(=O)N[C@H](CCC(=O)O)C(=O)O)s1`, for which the IC50 is 8 nM in assay [1] and 230 nM in assay [2].
Regarding `Cc1nc(O)c2cc(CNc3cnc(C(=O)N[C@H](CCC(=O)O)C(=O)O)s3)ccc2n1`, the IC50 was 280 nM in assay [1] and 7120 nM in assay [2].
On to `C#CCN(Cc1ccc2nc(C)nc(O)c2c1)c1cnc(C(=O)N[C@H](CCC(=O)O)C(=O)O)s1`, for which the IC50 in assay [1] is 8 nM; in assay [2], 230 nM.
The matching figures for `CCN(Cc1ccc2nc(C)[nH]c(=O)c2c1)c1ccc(C(=O)N[C@@H](CCC(=O)O)C(=O)O)nc1`: 640 nM and 150 nM.
Take `CCN(Cc1ccc2nc(C)nc(O)c2c1)c1nnc(C(=O)N[C@H](CCC(=O)O)C(=O)O)s1`: the IC50 amounted to 2400 nM in assay [1] and 940 nM in assay [2].
Regarding `CCN(Cc1ccc2nc(CO)nc(O)c2c1)c1ccc(C(=O)N[C@H](CCC(=O)O)C(=O)O)s1`, the figures for the IC50 in assay [1] and in assay [2] were 2700 nM and 1030 nM, respectively.
In assay [2], `CCN(Cc1ccc2nc(C)[nH]c(=O)c2c1)c1ccc(C(=O)N[C@@H](CCC(=O)O)C(=O)O)cc1` gave an IC50 of 260 nM.
Take `Cc1nc(O)c2cc(CN(CC#N)c3ccc(C(=O)N[C@H](CCC(=O)O)C(=O)O)s3)ccc2n1`: the IC50 in assay [1] came to 200 nM; in assay [2], 3080 nM.
Take `CCN(Cc1ccc2nc(CF)nc(O)c2c1)c1cnc(C(=O)N[C@H](CCC(=O)O)C(=O)O)s1`: the IC50 in assay [1] was 100 nM; in assay [2], 220 nM.
In the case of `Cc1nc(O)c2cc(CN(C)c3cnc(C(=O)N[C@H](CCC(=O)O)C(=O)O)s3)ccc2n1`, the IC50 in assay [1] came to 6 nM; in assay [2], 420 nM.
As to `O=C(O)CC[C@@H](NC(=O)c1ccc(N(CCF)Cc2ccc3nc(CF)nc(O)c3c2)s1)C(=O)O`, the results for the IC50 in assay [1] and in assay [2] were 670 nM and 1070 nM, respectively.
